Measured values pooled from the literature.
Protocols differ between the studies behind these lines.
EGFR G719C: Epidermal growth factor receptor (EGFR, Homo sapiens, UniProt P00533, G719C)
EGFR: Epidermal growth factor receptor (EGFR, Homo sapiens, UniProt P00533)
EGFR A750P/del747-749: Epidermal growth factor receptor (EGFR, Homo sapiens, UniProt P00533, A750P/del747-749)
EGFR del752-759: Epidermal growth factor receptor (EGFR, Homo sapiens, UniProt P00533, del752-759)
EGFR L861Q: Epidermal growth factor receptor (EGFR, Homo sapiens, UniProt P00533, L861Q)
EGFR L858R: Epidermal growth factor receptor (EGFR, Homo sapiens, UniProt P00533, L858R)
EGFR L858R/T790M: Epidermal growth factor receptor (EGFR, Homo sapiens, UniProt P00533, L858R/T790M)
EGFR T790M: Epidermal growth factor receptor (EGFR, Homo sapiens, UniProt P00533, T790M)
EGFR G719S: Epidermal growth factor receptor (EGFR, Homo sapiens, UniProt P00533, G719S)

Cc1nc(N2CC[C@@H](O)C2)ncc1-c1cc(C(F)(F)F)cc2[nH]ncc12  remaining binding (EGFR G719C; cell-free assay, competition with immobilised ligand; 1 µM): 100%
CCN(CC)Cc1cc(Nc2ccnc3cc(Cl)ccc23)ccc1O  remaining binding (EGFR; cell-free assay, competition with immobilised ligand; 10 µM): 91%
O=C(NC1CCC1)c1ccc2nc(-c3cccc(NS(=O)(=O)NCCN4CCCCC4)c3)cn2c1  remaining binding (EGFR A750P/del747-749; cell-free assay, competition with immobilised ligand; 10 µM): 100%
O=C(Nc1c[nH]nc1C(=O)NC1CCNCC1)c1cc(F)cc(F)c1  remaining binding (EGFR del752-759; binding, competition with immobilised ligand; 1 µM): 100%
CN(C)c1nccc(-c2cnn3ncccc23)n1  remaining binding (EGFR L861Q; binding; 1 µM): 90%
CN1CCN(c2ccc(Nc3nccc(-c4ccccc4)n3)cc2C(F)(F)F)CC1  remaining binding (EGFR L858R; binding; 10 µM): 84%
O=C(c1ccc(Nc2ncc(Cl)c(-c3ccc(Cl)s3)n2)cc1)N1CCC(N2CCCC2)CC1  remaining binding (EGFR L858R/T790M; binding, competition with immobilised ligand; 1 µM): 49%
C[C@H]1CCN(c2nccc(-c3cnn4ncccc34)n2)C1  remaining binding (EGFR; binding; 1 µM): 100%
c1cncc(-c2cccc(Nc3nccc(NC4CCCCC4)n3)c2)c1  remaining binding (EGFR G719C; binding, competition with immobilised ligand; 10 µM): 70%
Cc1nccc(COC(=O)N2C[C@@H]3[C@@H](CNC(=O)c4ccc5[nH]nnc5c4)[C@@H]3C2)n1  remaining binding (EGFR A750P/del747-749; cell-free assay, competition with immobilised ligand; 1 µM): 71%
Nc1ncc2c(n1)-c1c([nH]c3ccc(C#CC4CC4)cc13)CCCC2  remaining binding (EGFR L858R/T790M; binding, competition with immobilised ligand; 1 µM): 87%
CN1CCN(c2ccc(Nc3nccc(-c4cccc([N+](=O)[O-])c4)n3)cc2C(F)(F)F)CC1  remaining binding (EGFR L858R; binding; 10 µM): 72%
CN(C)c1nccc(-c2cnc3ncccn23)n1  remaining binding (EGFR T790M; binding; 1 µM): 58%
Cc1ccc(NC(=O)c2ccc(CN3CCN(C)CC3)cc2)cc1Nc1nccc(-c2cccnc2)n1  remaining binding (EGFR; cell-free assay, competition with immobilised ligand; 0.1 µM): 100%
O=C(NCCCN1CCOCC1)c1ccc(Nc2nccc(-c3cc4ccccc4s3)n2)cc1  remaining binding (EGFR G719S; binding, competition with immobilised ligand; 1 µM): 100%
C[C@@H]1CN(c2cc(-c3n[nH]c4ccc(OC5(C)CC5)cc34)ncn2)C[C@H](C)O1  remaining binding (EGFR L858R; cell-free assay, competition with immobilised ligand; 0.1 µM): 82%
Cc1cnc(Nc2ccc(C(=O)N3CCC(N4CCCC4)CC3)cc2)nc1-c1cc2ccccc2s1  remaining binding (EGFR A750P/del747-749; binding, competition with immobilised ligand; 1 µM): 72%
Cc1cnn2ncc(-c3ccnc(N(C)C)n3)c2c1  remaining binding (EGFR L858R/T790M; binding; 1 µM): 100%
CO[C@@H](C)c1c(Nc2ccc([C@H](N(C)C(=O)C3CCS(=O)(=O)CC3)C(F)(F)F)cc2)cnc2cc(Cl)nn12  remaining binding (EGFR A750P/del747-749; cell-free assay, competition with immobilised ligand; 1 µM): 99%
O=C(NCCCN1CCOCC1)c1ccc(Nc2ncc(Cl)c(-c3ccc(Cl)s3)n2)cc1  remaining binding (EGFR L861Q; binding, competition with immobilised ligand; 1 µM): 100%
COc1ncc2cc3ccccc3nc2c1C#N  remaining binding (EGFR T790M; cell-free assay, competition with immobilised ligand; 5 µM): 100%
CC(=O)N1CCC(c2ccc(C(=O)NC(=N)N)cc2C(F)(F)F)CC1  remaining binding (EGFR del752-759; cell-free assay, competition with immobilised ligand; 1 µM): 90%
O=C(c1ccc(Nc2nccc(-c3cc4ccccc4s3)n2)cc1)N1CCC(N2CCCC2)CC1  remaining binding (EGFR L861Q; binding, competition with immobilised ligand; 1 µM): 89%
O=C1CCc2cc(Nc3cc(OC4CCOCC4)c([N+](=O)[O-])cc3Cl)ccc2N1  remaining binding (EGFR L861Q; cell-free assay, competition with immobilised ligand; 1 µM): 100%
F[C@@H]1CCN(c2nccc(-c3cnn4ncccc34)n2)C1  remaining binding (EGFR L861Q; binding; 1 µM): 93%
C[C@@H]1CN(c2ccc3ncc(-c4ccc5[nH]nc(C6CC6)c5c4)n3n2)C[C@H](C)O1  remaining binding (EGFR; binding, competition with immobilised ligand; 0.5 µM): 31%
c1cnn2ncc(-c3ccnc(N4CCC45COC5)n3)c2c1  remaining binding (EGFR G719C; binding; 1 µM): 100%
N#Cc1ccccc1CSc1nnc2c(n1)[nH]c1ccccc12  remaining binding (EGFR L858R; binding, competition with immobilised ligand; 10 µM): 100%
CNC(=O)[C@@H]1CC[C@@H](n2c(-c3ccc4cnccc4c3)nc3ccc(C(=O)NCc4cccc(C(N)=O)c4)cc32)C1  remaining binding (EGFR; binding, competition with immobilised ligand; 1 µM): 100%
O=C(Nc1cccnn1)N1CC(C/C=C/c2cncc(Oc3ccc(C(F)(F)F)cn3)n2)C1  remaining binding (Epidermal growth factor receptor (EGFR, Homo sapiens, UniProt P00533, del747-750/T751S); cell-free assay, competition with immobilised ligand; 1 µM): 100%
O=C(c1ccc(Nc2ncc(Cl)c(-c3cc4ccccc4s3)n2)cc1)N1CCC(N2CCCC2)CC1  remaining binding (Epidermal growth factor receptor (EGFR, Homo sapiens, UniProt P00533, del747-752/P753S); binding, competition with immobilised ligand; 1 µM): 79%
Cn1cc(Cl)c2c(Oc3c(F)cc(Nc4cc(Cl)nc(N)n4)cc3F)ccnc21  remaining binding (EGFR T790M; cell-free assay, competition with immobilised ligand; 0.1 µM): 88%
CCN1CCN(Cc2ccc(C(=O)Nc3ccc(C)c(Oc4ccc5c(c4)CC(=O)N5)c3)cc2C(F)(F)F)CC1  remaining binding (EGFR L861Q; binding, competition with immobilised ligand; 1 µM): 77%
COc1cnc(Nc2cccc(S(N)(=O)=O)c2)nc1N1CCN(c2ccccc2)C(=O)C1  remaining binding (EGFR L858R/T790M; binding, competition with immobilised ligand; 1 µM): 72%
N[C@H]1CCN(c2nccc(-c3cnn4ncccc34)n2)C1  remaining binding (EGFR; binding; 1 µM): 100%
COc1cnc(Nc2cccc(S(N)(=O)=O)c2)nc1N1CCN(c2ccccc2)CC1  remaining binding (EGFR del752-759; binding, competition with immobilised ligand; 1 µM): 94%
O=C(NCC1CCOCC1)c1n[nH]cc1NC(=O)c1c(F)cccc1F  remaining binding (EGFR G719S; binding, competition with immobilised ligand; 1 µM): 100%
